Data on five compounds can be found in paper PMC8724840 (Biomolecules & Therapeutics, 2021).

One data set addresses T1, GPR41 (Homo sapiens, UniProt O14843).
T1 sequence (O14843 1-346): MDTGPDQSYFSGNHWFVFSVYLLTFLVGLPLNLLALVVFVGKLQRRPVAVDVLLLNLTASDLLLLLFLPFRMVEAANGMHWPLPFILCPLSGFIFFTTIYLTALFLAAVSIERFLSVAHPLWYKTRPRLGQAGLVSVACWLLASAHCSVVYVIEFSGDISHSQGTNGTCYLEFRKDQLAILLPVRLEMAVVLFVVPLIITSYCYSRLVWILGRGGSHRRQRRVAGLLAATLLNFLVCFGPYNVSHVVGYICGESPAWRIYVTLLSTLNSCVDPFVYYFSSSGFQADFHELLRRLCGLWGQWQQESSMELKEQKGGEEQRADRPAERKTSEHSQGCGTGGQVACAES
In words: cAMP assay in GPR41-expressing HEK293 cells. In kind it is cell-based. On the technique in general: cAMP levels reflect the balance of adenylyl cyclase and phosphodiesterase activity.

The target of data set [1] is T2, human GPR43 (Homo sapiens, UniProt O15552).
T2 sequence (O15552 1-330): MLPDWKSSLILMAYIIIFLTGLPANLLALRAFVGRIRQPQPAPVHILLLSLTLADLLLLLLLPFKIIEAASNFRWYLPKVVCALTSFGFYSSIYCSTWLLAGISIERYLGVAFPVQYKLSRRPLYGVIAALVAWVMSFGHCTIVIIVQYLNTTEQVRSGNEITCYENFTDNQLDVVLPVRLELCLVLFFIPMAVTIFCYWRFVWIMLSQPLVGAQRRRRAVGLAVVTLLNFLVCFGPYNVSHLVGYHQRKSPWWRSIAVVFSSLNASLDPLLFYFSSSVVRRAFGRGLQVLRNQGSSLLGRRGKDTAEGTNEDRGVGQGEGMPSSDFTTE
In words: Ca2+ flux assay in HEK293-hGPR43 cells. The format is cell-based. An outline of the steps:
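HEK293 cells with cumate-inducible human GPR43, kept in DMEM/10% FBS/GlutaMAX/Pen-Strep/2 μg/mL puromycin at 37°C, 5% CO2. Seeded overnight, then loaded 2 h with Calcium 6 dye plus 2.5 mM probenecid. Fluorescence read (ex 485/em 525 nm) every 2.1 s for 50 s. Cells serum-starved. Run in duplicate or triplicate; mean ± SEM.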
In general terms: Calcium assays in cells follow changes in intracellular calcium, usually with a dye or a luminescent sensor.

For data set [2], the target named is T2, human GPR43. The data set is described as follows: GloSensor cAMP assay in HEK293-hGPR43 cells. The format is cell-based. In a few lines: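 pGloSensor-22F was transfected into cumate-inducible HEK293-hGPR43 cells, which were re-plated 24 h later for 16 h. Cells were equilibrated 2 h at 20°C in CO2-independent medium with 2% GloSensor cAMP reagent, then pre-read. Compound was added for 5 min, then 1 μM forskolin for 15 min, followed by a luminescence post-read. Signal is post/pre-read, normalised to 0.2% DMSO. Single-point acetate/propionate 10 mM, other agonists 10 μM. Triplicate.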

In the next data set the target is T3, GPR43 and β-arrestin 2 (Homo sapiens, UniProt O15552).
T3 sequence (O15552 1-330): T2 sequence (O15552 1-330)
The data set is described as follows: Nano-Glo live cell assay of interaction between GPR43 and β-arrestin 2. The settings on record: for change of potency / slope in β-arrestin-2 NanoBiT assay on addition of acetate: co-treatment with fixed concentrations of acetate. The format is cell-based.

In data set [3] the test system is NF-κB activity induced by TNF-α in GPR43-expressing cells. The data set is described as follows: NF-κB luciferase reporter assay in HEK293-hGPR43 cells. In kind it is cell-based, human. An outline of the steps:
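For the NF-κB reporter readout, HEK293-hGPR43 cells were transfected with an NF-κB-RE luciferase reporter (pGL4.32), incubated 24 h at 37°C, 5% CO2, and plated overnight. Compound pretreatment lasted 20 min, then 10 ng/mL human TNF-α was added for 6 h at 37°C. Luminescence was read 15 min after adding One-Glo reagent. Duplicate or triplicate.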
On the technique in general: In a reporter assay the amount or activity of a reporter protein is the signal.

The next data set has as its system DSS-induced colitis. The data set is described as follows: DSS-induced colitis mouse model. The format is in vivo, mouse (female C57BL/6). Conditions: 30 mg/kg p.o. daily, 2% DSS. An outline of the steps:
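Female C57BL/6 mice, 5 weeks old, SPF, acclimated 1 week, given 2% DSS (36–50 kDa) in drinking water ad libitum, renewed every 3 days. Compound 30 mg/kg p.o. daily. Scored daily: weight loss 0–4, stool 0–3, hemoccult bleeding 0–3. DAI is their sum. Day 8: colon length measured. PFA-fixed paraffin swiss-rolls stained for MPO by IHC (ABC, hematoxylin). n=5 control, 10 others.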

A further data set in a line: Solubility in DMSO. The format is physicochemical. The settings on record: at a concentration of 20 mM.
[4] abbreviates: Homo sapiens, 6 h, read-out: EC50 NF-κB.

Where two headings read alike, the source gives them in different places.

Turning to `CC1=C(C(=O)Nc2cc(Cl)ccc2Cl)C(c2ccco2)C2=C(CCCC2=O)N1` (stereo not shown) [AR420626], the “cAMP level in GPR41-expressing cells” value at GPR41 (10 μM) is given as “exerted activity”.

As a reminder, the EC50 is the concentration giving half of the maximal effect. For the compound `CC(=O)[O-].[Na+]` [Acetate, sodium acetate, reference compound], the EC50 was determined as 57.7 µM at human GPR43 [1] (read-out: EC50 Ca^2+, HEK293-hGPR43); 301 µM at human GPR43 [2] (read-out: EC50 cAMP, HEK293-hGPR43, forskolin 1 μM); 300 µM on human GPR43 [2] (read-out: EC50 in the cAMP assay, HEK293-hGPR43); 1440 µM on GPR43 and β-arrestin 2 (read-out: EC50 β-Arrestin 2, GPR43-SmBit / LgBit-βarr2, 25 min); 77.4 µM in data set [3] (read-out: EC50 NF-κB, 10 ng/mL TNF-α, 6 h). Further, the “cAMP level in GPR43-expressing cells” value at human GPR43 [2] (10 mM) is listed as “decrease”. Also, the “cAMP level in GPR41-expressing cells” value on GPR41 (10 mM) is “decrease”. In addition, in data set [3] (10 ng/mL TNF-α), the “efficacy of inhibition of NF-κB luciferase reporter activity” value is reported as “half the efficacy”.

For `Cc1nc(N2CCCC(C)C2)c2[nH]c(N)c(S(=O)(=O)c3ccccc3)c2n1` (stereo not shown) [Compound 110, 2-methyl-4-(3-methylpiperidin-1-yl)-7-(phenylsulfonyl)-5H-pyrrolo[3,2-d]pyrimidine-6-amine], the concentration giving a half-maximal response (EC50) on human GPR43 [1] was determined as 2.41 µM. It took 18.7 µM to reach a half-maximal effect on human GPR43 [2] (EC50). In addition, the “cAMP level in GPR43-expressing cells” value on human GPR43 [2] (10 μM) is listed as “significantly suppressed”. The “potency in the cAMP assay” value on human GPR43 [2] (HEK293-hGPR43) was “micromolar potency”. Moreover, on GPR43 and β-arrestin 2, the EC50 was 1.61 µM; the “agonist type in the β-arrestin assay (maximum efficacy vs acetate and PAAT)” value is given as “partial agonists”; the “change of potency / slope in β-arrestin-2 NanoBiT assay on addition of acetate” value was “stiffer slopes”. Besides, in the data set on DSS-induced colitis (day 8), the colon length entry is reported as “significantly restored” and the “level of myeloperoxidase (MPO) staining in colon” value is given as “reduced”. In the data set on DSS-induced colitis (vs vehicle-treated mice), the “daily activity index (DAI)” value is “decrease” and the stool consistency score result is recorded as “decrease”. The “cAMP level in GPR41-expressing cells” value at GPR41 (10 μM) is “no effects”. For the same compound, the “solubility in dimethyl sulfoxide (DMSO)” value in “Solubility in DMSO” was “completely soluble”. In addition, the EC50 in data set [3] (setting [4]) turned out to be 3.41 µM. Besides, in data set [3] (Homo sapiens, read-out: EC50 NF-κB luciferase reporter), the EC50 turned out to be 3.4 µM.

Take `Cc1nc(N2C[C@@H](C)O[C@@H](C)C2)c2[nH]c(N)c(S(=O)(=O)c3ccccc3F)c2n1` [Compound 187, 4-[(2R,6S)-2,6-dimethylmorpholin-4-yl]-7-(2-fluorobenzenesulfonyl)-2-methyl-5H-pyrrolo[3,2-d]pyrimidin-6-amine]: the concentration for a half-maximal effect (EC50) at human GPR43 [1] was determined as 0.019 µM; on human GPR43 [2], 0.016 µM; on GPR43 and β-arrestin 2, 0.018 µM; in data set [3] (setting [4]), 0.019 µM. Besides, the “potency and efficacy in the calcium assay” value at human GPR43 [1] (HEK293-hGPR43) is “highest potency and efficacy”. Moreover, the “cAMP level in GPR43-expressing cells” value on human GPR43 [2] (10 μM) was “significantly suppressed”. Further, on GPR43 and β-arrestin 2, the “agonist type in the β-arrestin assay (maximum efficacy vs acetate and PAAT)” value was “partial agonists”. In addition, the “change of potency / slope in β-arrestin-2 NanoBiT assay on addition of acetate” value on GPR43 and β-arrestin 2 is “stiffer slopes”. Further, the “level of myeloperoxidase (MPO) staining in colon” value in the data set on DSS-induced colitis (day 8) was “reduced”. Also, at GPR41 (10 μM), the “cAMP level in GPR41-expressing cells” value was “no effects”. The “solubility in dimethyl sulfoxide (DMSO)” value in the data set “Solubility in DMSO” is “completely soluble”.

As to `CCC(=O)O` [propionate, reference compound], the “cAMP level in GPR43-expressing cells” value on human GPR43 [2] (10 mM) is reported as “decrease”. Further, the “cAMP level in GPR41-expressing cells” value on GPR41 (10 mM) is “decrease”.
